How the values were obtained:
[1] = target: T1, rat brain FAAH (Rattus norvegicus, UniProt P97612); assay: In vitro rat FAAH radiometric assay; assay type: biochemical
T1 sequence (P97612 1-579): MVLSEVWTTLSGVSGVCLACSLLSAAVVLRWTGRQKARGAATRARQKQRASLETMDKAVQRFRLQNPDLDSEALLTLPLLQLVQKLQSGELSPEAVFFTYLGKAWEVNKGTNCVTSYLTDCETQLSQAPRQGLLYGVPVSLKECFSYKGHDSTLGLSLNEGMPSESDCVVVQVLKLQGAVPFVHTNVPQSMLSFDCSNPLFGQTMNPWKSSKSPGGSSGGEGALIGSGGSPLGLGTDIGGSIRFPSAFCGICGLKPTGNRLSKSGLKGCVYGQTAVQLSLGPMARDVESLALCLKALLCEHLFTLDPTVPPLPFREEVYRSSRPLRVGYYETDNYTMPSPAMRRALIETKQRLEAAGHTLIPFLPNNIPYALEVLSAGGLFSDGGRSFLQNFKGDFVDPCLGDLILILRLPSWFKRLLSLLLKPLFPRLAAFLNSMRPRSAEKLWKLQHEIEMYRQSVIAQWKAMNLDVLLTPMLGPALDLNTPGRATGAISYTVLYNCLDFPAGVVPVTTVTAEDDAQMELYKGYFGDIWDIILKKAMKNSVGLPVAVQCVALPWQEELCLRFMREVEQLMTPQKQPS

[2] = tested on: panel of >90 biologically relevant receptors, enzymes and ion channels; assay: Off-target panel of >90 biologically relevant targets; conditions: Table S1
[3] = tested on: COX products (6-keto-PGF1α, TXB2) and FAAH substrate OEA in plasma; assay type: in vivo; conditions: mice, 1 mg/kg intravenous, 1 h, vs vehicle
Outline: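 Mice, randomised in groups of 6 and handled blind, were decapitated under anaesthesia 1 h after a 1 mg/kg intravenous dose. Heparinised cardiac blood (0.3 mL) was spun at 2000×g for 30 min to give plasma. OEA was extracted with cold acetone containing [²H₄]-OEA and quantified by LC/MS (MRM) against a 1 nM–10 µM calibration curve. 6-keto-PGF1α and […] were measured by ELISA kit. Values are mean ± s.e.m. (n=6), compared with vehicle by two-tailed Student's t test.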

[4] = target: T2, ovine COX-1 (Ovis aries, UniProt P05979); assay: In vitro COX assay; assay type: biochemical; conditions: for increase in potency toward COX-1: compared to 10a; for decrease in potency toward COX-1: compared to 10r
T2 sequence (P05979 25-600): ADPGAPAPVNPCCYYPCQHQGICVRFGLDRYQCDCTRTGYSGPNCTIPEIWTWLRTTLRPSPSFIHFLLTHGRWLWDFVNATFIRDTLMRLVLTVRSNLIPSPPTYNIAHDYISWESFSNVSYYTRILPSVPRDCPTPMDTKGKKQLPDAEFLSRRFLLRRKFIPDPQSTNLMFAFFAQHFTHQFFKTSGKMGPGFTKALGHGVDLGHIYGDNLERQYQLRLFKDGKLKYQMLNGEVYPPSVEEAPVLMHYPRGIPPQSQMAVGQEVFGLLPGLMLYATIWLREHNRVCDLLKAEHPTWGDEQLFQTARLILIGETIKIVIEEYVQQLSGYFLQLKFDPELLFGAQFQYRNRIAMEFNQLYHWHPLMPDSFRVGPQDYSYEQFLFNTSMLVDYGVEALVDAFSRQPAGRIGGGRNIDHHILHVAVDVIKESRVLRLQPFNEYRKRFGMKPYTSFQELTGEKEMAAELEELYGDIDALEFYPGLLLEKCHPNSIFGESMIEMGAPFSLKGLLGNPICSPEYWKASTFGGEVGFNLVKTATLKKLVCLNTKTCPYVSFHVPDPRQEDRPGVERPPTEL

[5] = tested on: FAAH and COX; conditions: mice; cited from earlier work
[6] = tested on: mouse models of IBD; conditions: cited from earlier work
[7] = tested on: panel of >90 biologically relevant receptors, enzymes and ion channels; conditions: cited from earlier work
[8] = target: T3, human recombinant COX-2 (Homo sapiens, UniProt P35354); assay: In vitro COX assay; assay type: biochemical; conditions: compared to 10r
T3 sequence (P35354 18-604): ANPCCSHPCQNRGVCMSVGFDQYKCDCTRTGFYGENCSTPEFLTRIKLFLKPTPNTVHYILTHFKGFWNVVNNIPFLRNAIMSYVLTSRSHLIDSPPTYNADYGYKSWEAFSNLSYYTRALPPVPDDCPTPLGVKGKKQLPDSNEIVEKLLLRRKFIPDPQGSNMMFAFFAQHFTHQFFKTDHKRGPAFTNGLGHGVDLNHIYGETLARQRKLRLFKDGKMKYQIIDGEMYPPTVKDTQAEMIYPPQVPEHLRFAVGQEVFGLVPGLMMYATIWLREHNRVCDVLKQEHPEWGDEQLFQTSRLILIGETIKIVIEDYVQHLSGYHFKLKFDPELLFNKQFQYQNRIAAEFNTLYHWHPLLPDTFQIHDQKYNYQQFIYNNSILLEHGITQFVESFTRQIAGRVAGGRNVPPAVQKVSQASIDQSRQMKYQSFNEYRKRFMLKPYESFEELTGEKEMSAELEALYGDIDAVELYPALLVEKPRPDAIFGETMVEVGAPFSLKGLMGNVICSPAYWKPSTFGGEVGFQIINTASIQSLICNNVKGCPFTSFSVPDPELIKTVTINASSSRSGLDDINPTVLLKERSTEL

## CC(C(=O)O)c1ccc(-c2cccc(OC(=O)NCc3ccccc3)c2)c(F)c1 (racemic) [Compound 10j, (±)-2-[4-[3-(benzylcarbamoyloxy)phenyl]-3-fluoro-phenyl]propanoic acid]
[1]; compared to 10i
  increase in potency toward FAAH: 10 fold

## CCCCCCNC(=O)Oc1cccc(-c2ccc([C@H](C)C(=O)O)cc2F)c1 [(+)-10r, (+)-2-[3-fluoro-4-[3-(hexylcarbamoyloxy)phenyl]phenyl]propanoic acid]
[2]
  off-target activities on a panel of >90 biologically relevant receptors, enzymes (including NAAA) and ion channels: no off-target activities
[3]
  plasma level of 6-keto-PGF1α (stable metabolite of prostacyclin): lowered
  plasma level of TXB2 (stable metabolite of TXA2): lowered
  plasma level of the FAAH substrate OEA: increased

## CC(C(=O)O)c1ccc(-c2cccc(OC(=O)NCC3CCCCC3)c2)c(F)c1 (racemic) [Compound 10e, (±)-2-[4-[3-(cyclohexylmethylcarbamoyloxy)phenyl]-3-fluoro-phenyl]propanoic acid]
[1]; compared to 10a
  increase in potency toward FAAH: 23 fold
[4]
  increase in potency toward COX-1: 10 fold

## CCCCCCNC(=O)Oc1cccc(-c2ccc(C(=O)O)cc2F)c1 [Compound 21c, 3-fluoro-4-[3-(hexylcarbamoyloxy)phenyl]benzoic acid]
[1]; compared to 10r
  decrease in potency toward FAAH: 3 fold

## CC(C(=O)O)c1ccc(-c2cccc(OC(=O)NC3CCC3)c2)c(F)c1 (racemic) [Compound 10c, (±)-2-[4-[3-(cyclobutylcarbamoyloxy)phenyl]-3-fluoro-phenyl]propanoic acid]
[1]; compared to 10a
  loss in potency against FAAH: 10 fold
[4]
  increase in potency toward COX-1: 10 fold

## CCCCCCNC(=O)Oc1cccc(-c2ccc(CC(=O)O)cc2F)c1 [Compound 18b, 2-[3-fluoro-4-[3-(hexylcarbamoyloxy)phenyl]phenyl]acetic acid]
[1]; compared to 10r
  decrease in potency toward FAAH: 2 fold
[4]
  decrease in potency toward COX-1: 180 fold

## CCCCCCNC(=O)Oc1cccc(-c2ccc(C(C)CO)cc2F)c1 (racemic) [Compound 12, (±)-[3-[2-fluoro-4-(2-hydroxy-1-methyl-ethyl)phenyl]phenyl] N-hexylcarbamate]
[1]; compared to 10r
  increase in potency toward FAAH: 10 fold
[4]
  decrease in potency toward COX-1: 100 fold

## CCCCCCNC(=O)Oc1cccc(-c2ccc(C(C)C(=O)O)cc2)c1 (racemic) [Compound 29e, (±)-2-[4-[3-(hexylcarbamoyloxy)phenyl]phenyl]propanoic acid]
[1]; compared to 10r
  increase in potency toward FAAH: 10 fold

## CCCCCCNC(=O)Oc1ccccc1-c1ccc(C(C)C(=O)O)cc1F (racemic) [Compound 15a, (±)-2-[3-fluoro-4-[2-(hexylcarbamoyloxy)phenyl]phenyl]propanoic acid]
[1]; compared to 10r
  decrease in potency toward FAAH: 70 fold
[4]
  decrease in potency toward COX-1: 60 fold

## CCCCCCNC(=O)Oc1cccc(-c2ccc(C(C)C(=O)O)cc2F)c1 (racemic) [Compound 10r, (±)-2-[3-fluoro-4-[3-(hexylcarbamoyloxy)phenyl]phenyl]propanoic acid]
[5]
  engagement of intended targets after oral administration: effectively engages its intended targets
[6]
  anti-inflammatory effects in mouse models of IBD: profound anti-inflammatory effects
[6]; mouse
  COX-dependent gastric toxicity: without causing COX-dependent gastric toxicity
[7]
  off-target activities on a panel of >90 biologically relevant targets: no off-target activities

## CC(C(=O)O)c1ccc(-c2cccc(OC(=O)NCCC3CCCCC3)c2)c(F)c1 (racemic) [Compound 10f, (±)-2-[4-[3-(2-cyclohexylethylcarbamoyloxy)phenyl]-3-fluoro-phenyl]propanoic acid]
[1]; compared to 10a
  increase in potency toward FAAH: 400 fold
[4]
  increase in potency toward COX-1: 50 fold

## CCCCCCNC(=O)Oc1cccc(-c2ccc(C(C)C(=O)O)cc2C(F)(F)F)c1 (racemic) [Compound 29c, (±)-2-[4-[3-(hexylcarbamoyloxy)phenyl]-3-(trifluoromethyl)phenyl]propanoic acid]
[8]
  increase in potency toward COX-2: 2 fold
[1]; compared to 10r
  increase in potency toward FAAH: 6 fold
